From ChEMBL document CHEMBL1128398, “Structure-activity relationship of alpha-galactosylceramides against B16-bearing mice” (1995) come the findings set out here.

The species entered for assay [1] is Homo sapiens. Kind of assay: Lymphocyte Proliferation Stimulatory effect on human umbilical cord blood at 100 ng/mL and measured for [3H]TdR (tritium-thymidine) uptake (percent of control). The format is functional. In short, it runs like this: (§1)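 Mononuclear cells were isolated from human peripheral blood or umbilical cord blood and plated at 1 × 10^5 cells/well in RPMI 1640 with 10% autologous plasma, with compound. After 4 days of incubation, a 6 h [3H]TdR pulse was given and uptake was counted by scintillation. Run in triplicate.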

The species named for assay [2] is Homo sapiens. Kind of assay: Lymphocyte Proliferation Stimulatory effect on human umbilical cord blood at 1 ng/mL and measured for [3H]TdR (tritium-thymidine) uptake (percent of control). Type of assay: functional. In short, it runs like this: as §1
For assay [3], the species on record is Homo sapiens. Kind of assay: Lymphocyte Proliferation Stimulatory effect on human umbilical cord blood at 10 ng/mL and measured for [3H]TdR (tritium-thymidine) uptake (percent of control). Type of assay: functional. In short, it runs like this:
as §1

The species entered for assay [4] is Homo sapiens. Description: Lymphocyte Proliferation Stimulatory effect on human peripheral blood at 1 ng/mL and measured for [3H]TdR (tritium-thymidine) uptake (percent of control). The format is functional. The method in brief:
as §1

Assay [5] is filed under the species Homo sapiens. Kind of assay: Lymphocyte Proliferation Stimulatory effect on human peripheral blood at 10 ng/mL and measured for [3H]TdR (tritium-thymidine) uptake (percent of control). The format is functional. In short, it runs like this: as §1
The species entered for assay [6] is Homo sapiens. Kind of assay: Lymphocyte Proliferation Stimulatory effect on human peripheral blood at 100 ng/mL and measured for [3H]TdR (tritium-thymidine) uptake (percent of control). Type of assay: functional. In short, it runs like this:
as §1

For assay [7], the system named is Mus musculus. Description: Compound is administered at days 6, 10, and 14.Tumor volume of each mouse is measured on days 8, 12, 16 and 20(chemotherapeutic agent, mitomycin C (MMC)). The format is functional.
For assay [8], the system named is Mus musculus. Kind of assay: Compound is administered at days 6, 10, and 14.Tumor volume of each mouse is measured on days 8, 12, 16 and 20(compound alone (single)). The format is functional.
Assay [9] concerns Mus musculus. Description: Compound is administered at days 6, 10, and 14.Tumor volume of each mouse is measured on days 8, 12, 16 and 20(compound plus MMC). The format is functional.
Assay [10] deals with B16. Kind of assay: Tumor Growth Inhibitory effect (TGIR) on mice subcutaneously inoculated with B16 cells (chemotherapeutic agent, mitomycin C (MMC)). Also on record: concentration or dose not given beside the values. Type of assay: functional, Mus musculus. In short, it runs like this: (§2)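 Groups of six female BDF1 mice received B16 melanoma (1 × 10^6 cells/mouse) s.c. on day 0. AGL analogues were given i.v. at 100 μg/kg on days 1, 5 and 9, and MMC at 5 mg/kg i.p. on day 1; controls were untreated. Tumor volume (length × width × height/2, by callipers) was read on days 8, 12, 16 and 20. TGIR = [1 − mean test volume/mean control volume] × 100, and the maximum value is reported.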

Assay [11] concerns B16. Kind of assay: Tumor Growth Inhibitory effect (TGIR) on mice subcutaneously inoculated with B16 cells (compound alone (single)). Type of assay: functional, Mus musculus. Also on record: concentration or dose not given beside the values. The method in brief:
as §2

Assay [12] deals with B16. Kind of assay: Tumor Growth Inhibitory effect (TGIR) on mice subcutaneously inoculated with B16 cells (compound plus MMC). Set-up: concentration or dose not given beside the values. The format is functional, Mus musculus. The method in brief:
as §2

The species named for assay [13] is Mus musculus. Kind of assay: Lymphocyte Proliferation Stimulatory effect was tested on mouse spleen cells and evaluated for at 6 h [3H]TdR (tritium-thymidine) pulse and uptake into cells at 1 ng/mL. The format is functional. The method in brief: (§3)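 BALB/c spleen cells (2 × 10^5 cells/well, no stimulator cells) were cultured in 10% FCS RPMI 1640 with compound at 37 °C in 5% CO2 for 2–3 days. A 6 h [3H]TdR pulse followed, and uptake was counted by liquid scintillation. Run in triplicate.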

Assay [14] is filed under the species Mus musculus. Description: Lymphocyte Proliferation Stimulatory effect on Allogenic MLR at 10 ng/mL and measured for [3H]TdR (tritium-thymidine) uptake (percent of control). The format is functional. In short, it runs like this: (§4)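 Responders were BALB/c spleen cells and stimulators were C57BL/6 spleen cells pretreated with MMC (50 μg/mL, 30 min). Both were plated at 1 × 10^5 cells in 10% FCS RPMI 1640, with compounds added at plating. Culture was at 37 °C in 5% CO2 for 2–3 days, then a 6 h [3H]TdR pulse with scintillation counting. Run in triplicate.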

The species named for assay [15] is Mus musculus. Description: Lymphocyte Proliferation Stimulatory effect on Allogenic MLR at 100 ng/mL and measured for [3H]-TdR (tritium-thymidine) uptake (percent of control). The format is functional. In short, it runs like this:
as §4

The species entered for assay [16] is Mus musculus. Description: Lymphocyte Proliferation Stimulatory effect was tested on mouse spleen cells and evaluated for at 6 h [3H]TdR (tritium-thymidine) pulse and uptake into cells at 10 ng/mL. The format is functional. In short, it runs like this: as §3
The species named for assay [17] is Mus musculus. Description: Lymphocyte Proliferation Stimulatory effect was tested on mouse spleen cells and evaluated for at 6 h [3H]TdR (tritium-thymidine) pulse and uptake into cells at 100 ng/mL. Type of assay: functional. The method in brief:
as §3

Assay [18] is filed under the species Mus musculus. Kind of assay: Lymphocyte Proliferation Stimulatory effect on Allogenic MLR at 0.1 ng/mL and measured for [3H]TdR (tritium-thymidine) uptake (percent of control). Type of assay: functional. The method in brief: as §4
The species entered for assay [19] is Mus musculus. Kind of assay: Lymphocyte Proliferation Stimulatory effect on Allogenic MLR at 1 ng/mL and measured for [3H]TdR (tritium-thymidine) uptake (percent of control). Type of assay: functional. The method in brief:
as §4

Assay [20] is filed under the species Mus musculus. Kind of assay: Lymphocyte Proliferation Stimulatory effect on allogenic MLR at a concentration of 100n g/mL. The format is functional. In short, it runs like this: as §4
The species named for assay [21] is Mus musculus. Description: Lymphocyte Proliferation Stimulatory effect on allogenic MLR at a concentration of 10 ng/mL. Type of assay: functional. The method in brief:
as §4

The species entered for assay [22] is Mus musculus. Kind of assay: Lymphocyte Proliferation Stimulatory effect on allogenic MLR at a concentration of 1 ng/mL. The format is functional. The method in brief: as §4
The species named for assay [23] is Mus musculus. Kind of assay: Lymphocyte Proliferation Stimulatory effect on mouse spleen cell at a concentration of 100n g/mL. The format is functional. In short, it runs like this: as §3
The species entered for assay [24] is Mus musculus. Kind of assay: Lymphocyte Proliferation Stimulatory effect on mouse spleen cell at a concentration of 10 ng/mL. The format is functional. The method in brief:
as §3

For assay [25], the species on record is Mus musculus. Kind of assay: Lymphocyte Proliferation Stimulatory effect on mouse spleen cell at a concentration of 1 ng/mL. Type of assay: functional. The method in brief: as §3
For assay [26], the species on record is Mus musculus. Kind of assay: Lymphocyte Proliferation Stimulatory effect on Allogenic MLR at 1 ng/tritium-thymidine) uptake (percent of control). Type of assay: functional. In short, it runs like this:
as §4

As for `CCCCCCCCCCCCCCCCCCCCCCCC[C@@H](O)C(=O)N[C@@H](CO[C@H]1O[C@@H](CO)[C@H](O)[C@H](O)[C@@H]1O)[C@H](O)[C@H](O)CCCCCCCCCCCCCC`, the Control in [1] was found to be 586%; in assay [2], 382%; in [3], 582%; in [4], 332%; in assay [5], 352%; in [6] it was 470%. Further, the Control in assay [7] was 67.6%; in assay [8], 69.8%; in [9] it was 85%; in assay [11] it was 92.8%; in assay [12], 97.7%; in assay [13], 203%. The Control in assay [14] amounted to 250%; in assay [15] it was 280%; in assay [16] it was 437%; in assay [17] it was 620%; in assay [18], 118%; in [19] it was 180%. Also, in assay [10], the “Tumor growth inhibition ratio (max TGIR)” value came to 87.3%.
Regarding `CCCCCCCCCCCCCCCCCCCCCC[C@@H](O)C(=O)N[C@@H](CO[C@H]1O[C@@H](CO)[C@H](O)[C@H](O)[C@@H]1O)[C@H](O)[C@H](O)CCCCCCCCCCCC(C)C` (stereo in doubt; form 1), the “Tumor growth inhibition ratio (max TGIR)” value in [10] was found to be 61.5%. In addition, the Control in assay [11] amounted to 86.8%; in assay [12] it was 94.6%; in assay [13] it was 282%; in assay [16], 524%; in assay [17], 879%. In addition, the “[3H] TdR uptake” value is listed as 31219 c.p.m in assay [20]; 38668 c.p.m in assay [21]; 29143 c.p.m in assay [22]; 23968 c.p.m in [23]; 20746 c.p.m in [24]; 7935 c.p.m in [25].
Consider `CCCCCCCCCCCCCCCCCCCCCC[C@@H](O)C(=O)N[C@@H](CO[C@H]1O[C@@H](CO)[C@H](O)[C@H](O)[C@@H]1O)[C@H](O)[C@H](O)CCCCCCCCCCCC(C)C` (stereo in doubt; form 2), for which the “[3H] TdR uptake” value turned out to be 32240 c.p.m in [20]; 36713 c.p.m in [21]; 36022 c.p.m in assay [22]; 24264 c.p.m in assay [23]; 19985 c.p.m in assay [24]; 8230 c.p.m in [25].
With `CCCCCCCCCCCCCCCCCCCCCCCCCC(=O)N[C@@H](CO[C@H]1O[C@H](CO)[C@H](O)[C@H](O)[C@H]1O)[C@H](O)[C@H](O)CCCCCCCCCCCCCC` [RGI-7000], the Control in [1] worked out at 581%; in [2], 398%; in [3], 663%; in [4], 356%; in [5], 389%; in assay [6], 590%. Besides, the Control in assay [11] came to 53.8%; in assay [12] it was 86.7%; in assay [14], 251%; in assay [15], 283%; in assay [18] it was 125%; in assay [26], 200%. Further, the “Tumor growth inhibition ratio (max TGIR)” value in assay [10] was 67.6%.
